Measurements from ChEMBL document CHEMBL5724801, “EUbOPEN Chemogenomics Library - Multiplex” (2024).
“And” between values parts separate entries of the source, which are not always exact repeats. Equal values may be shown once.

Test system: U2OS
Experiment: Multiplex assay against U2OS
Assay type: toxicity, cell-based
Details: human
Summary of the method: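 Tubulin, mitochondrial-mass and membrane-permeability phenotypes are per cents of healthy-nucleus cells. Cells were gated by CellPathfinder machine learning into Hoechst high-intensity objects or normal cells, normal cells into healthy, pyknosed or fragmented nuclei, and pyknosed cells into mitotic or apoptotic. Before that, live cells stained at seeding with Hoechst33342, BioTracker Green Microtubule Cytoskeleton Dye, MitoTracker Red and Annexin V Alexa Fluor 680 were imaged on a CQ1 microscope at 37°C and 5% CO2 after compound addition.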

[1] = 12 h, 1 µM, compound concentration 1 uM
[2] = 12 h, 10 µM, compound concentration 10 uM
[3] = 24 h, 1 µM, compound concentration 1 uM
[4] = 24 h, 10 µM, compound concentration 10 uM
[5] = 48 h, 1 µM, compound concentration 1 uM
[6] = 48 h, 10 µM, compound concentration 10 uM

## Cc1cc(C)cc(C(=O)NOCCCCCC(=O)NO)c1
[1]
  Population Apoptotic (%): 33.33% and 45.83%
  Population Fragmented Nuclei (%): 2.19% and 1.16%
  Population Healthy Nuclei (%): 82.02% and 84.97%
  Population Hoechst High Intensity Objects (%): 0%
  Population Membrane Permeable-Phenotype (%): 0.53% and 4.08%
  Population Mitochondria Different-Phenotype (%): 0.27% and 4.08%
  Population Mitotic Cells (%): 66.67% and 54.17%
  Population Normal (%): 100%
  Population Pyknosed Nuclei (%): 15.79% and 13.87%
  Population Tubulin-Different-Phenotype (%): 0.8% and 1.36%
  Total Cell Count: 456 and 173
[2]
  Population Apoptotic (%): 27.78% and 30.23%
  Population Fragmented Nuclei (%): 2.46% and 2.56%
  Population Healthy Nuclei (%): 79.85% and 69.87%
  Population Hoechst High Intensity Objects (%): 0%
  Population Membrane Permeable-Phenotype (%): 1.23% and 4.59%
  Population Mitochondria Different-Phenotype (%): 0.31% and 9.17%
  Population Mitotic Cells (%): 72.22% and 69.77%
  Population Normal (%): 100%
  Population Pyknosed Nuclei (%): 17.69% and 27.56%
  Population Tubulin-Different-Phenotype (%): 2.46% and 1.83%
  Total Cell Count: 407 and 156
[3]
  Population Apoptotic (%): 42.11% and 38.46%
  Population Fragmented Nuclei (%): 5.65% and 5.61%
  Population Healthy Nuclei (%): 59.88% and 61.22%
  Population Hoechst High Intensity Objects (%): 0%
  Population Membrane Permeable-Phenotype (%): 0.67% and 1.67%
  Population Mitochondria Different-Phenotype (%): 0.34% and 5%
  Population Mitotic Cells (%): 57.89% and 61.54%
  Population Normal (%): 100%
  Population Pyknosed Nuclei (%): 34.48% and 33.16%
  Population Tubulin-Different-Phenotype (%): 3.37% and 1.67%
  Total Cell Count: 496 and 196
[4]
  Population Apoptotic (%): 36.05% and 42.86%
  Population Fragmented Nuclei (%): 8.75% and 10%
  Population Healthy Nuclei (%): 30.26% and 41.88%
  Population Hoechst High Intensity Objects (%): 0%
  Population Membrane Permeable-Phenotype (%): 0.78% and 10.45%
  Population Mitochondria Different-Phenotype (%): 0% and 4.48%
  Population Mitotic Cells (%): 63.95% and 57.14%
  Population Normal (%): 100%
  Population Pyknosed Nuclei (%): 60.99% and 48.12%
  Population Tubulin-Different-Phenotype (%): 3.12% and 11.94%
  Total Cell Count: 423 and 160
[5]
  Population Apoptotic (%): 77.2% and 80.52%
  Population Fragmented Nuclei (%): 9.29% and 8.45%
  Population Healthy Nuclei (%): 55.56% and 55.4%
  Population Hoechst High Intensity Objects (%): 0.18% and 0%
  Population Membrane Permeable-Phenotype (%): 4.92% and 7.63%
  Population Mitochondria Different-Phenotype (%): 0.66% and 5.93%
  Population Mitotic Cells (%): 22.8% and 19.48%
  Population Normal (%): 99.82% and 100%
  Population Pyknosed Nuclei (%): 35.15% and 36.15%
  Population Tubulin-Different-Phenotype (%): 6.89% and 8.47%
  Total Cell Count: 550 and 213
[6]
  Population Apoptotic (%): 79.12% and 92.94%
  Population Fragmented Nuclei (%): 3.39% and 4.58%
  Population Healthy Nuclei (%): 31.59% and 39.87%
  Population Hoechst High Intensity Objects (%): 0%
  Population Membrane Permeable-Phenotype (%): 15.7% and 31.15%
  Population Mitochondria Different-Phenotype (%): 0.83% and 3.28%
  Population Mitotic Cells (%): 20.88% and 7.06%
  Population Normal (%): 100%
  Population Pyknosed Nuclei (%): 65.01% and 55.56%
  Population Tubulin-Different-Phenotype (%): 44.63% and 32.79%
  Total Cell Count: 383 and 153

## COc1cc2nc(N3CCN(C(=O)COc4c(OC)cccc4C(C)C)CC3)nc(N)c2cc1OC.Cl.Cl
[1]
  Population Apoptotic (%): 67% and 33%
  Population Fragmented Nuclei (%): 21% and 10%
  Population Healthy Nuclei (%): 66% and 84%
  Population Hoechst High Intensity Objects (%): 3% and 2%
  Population Membrane Permeable-Phenotype (%): 10%
  Population Mitochondria Different-Phenotype (%): 5% and 6%
  Population Mitotic Cells (%): 32% and 66%
  Population Normal (%): 96% and 97%
  Population Pyknosed Nuclei (%): 11% and 4%
  Population Tubulin-Different-Phenotype (%): 6%
  Total Cell Count: 256 and 136
[2]
  Population Apoptotic (%): 55% and 66%
  Population Fragmented Nuclei (%): 30% and 19%
  Population Healthy Nuclei (%): 43% and 48%
  Population Hoechst High Intensity Objects (%): 3% and 0%
  Population Membrane Permeable-Phenotype (%): 60% and 54%
  Population Mitochondria Different-Phenotype (%): 55% and 65%
  Population Mitotic Cells (%): 44% and 33%
  Population Normal (%): 96% and 99%
  Population Pyknosed Nuclei (%): 25% and 32%
  Population Tubulin-Different-Phenotype (%): 75% and 68%
  Total Cell Count: 233 and 151
[3]
  Population Apoptotic (%): 84% and 80%
  Population Fragmented Nuclei (%): 21% and 15%
  Population Healthy Nuclei (%): 67% and 77%
  Population Hoechst High Intensity Objects (%): 3% and 0%
  Population Membrane Permeable-Phenotype (%): 6% and 10%
  Population Mitochondria Different-Phenotype (%): 8% and 7%
  Population Mitotic Cells (%): 15% and 20%
  Population Normal (%): 96% and 99%
  Population Pyknosed Nuclei (%): 11% and 6%
  Population Tubulin-Different-Phenotype (%): 4% and 5%
  Total Cell Count: 297 and 154
[4]
  Population Apoptotic (%): 76% and 87%
  Population Fragmented Nuclei (%): 30% and 20%
  Population Healthy Nuclei (%): 36% and 40%
  Population Hoechst High Intensity Objects (%): 9% and 12%
  Population Membrane Permeable-Phenotype (%): 40% and 49%
  Population Mitochondria Different-Phenotype (%): 49% and 50%
  Population Mitotic Cells (%): 24% and 12%
  Population Normal (%): 90% and 87%
  Population Pyknosed Nuclei (%): 33% and 39%
  Population Tubulin-Different-Phenotype (%): 50% and 60%
  Total Cell Count: 246 and 185
[5]
  Population Apoptotic (%): 83% and 75%
  Population Fragmented Nuclei (%): 20% and 16%
  Population Healthy Nuclei (%): 70% and 72%
  Population Hoechst High Intensity Objects (%): 2% and 3%
  Population Membrane Permeable-Phenotype (%): 6% and 7%
  Population Mitochondria Different-Phenotype (%): 6%
  Population Mitotic Cells (%): 16% and 25%
  Population Normal (%): 97% and 96%
  Population Pyknosed Nuclei (%): 8% and 11%
  Population Tubulin-Different-Phenotype (%): 4% and 6%
  Total Cell Count: 441 and 225
[6]
  Population Apoptotic (%): 88% and 93%
  Population Fragmented Nuclei (%): 40% and 24%
  Population Healthy Nuclei (%): 21% and 23%
  Population Hoechst High Intensity Objects (%): 31% and 32%
  Population Membrane Permeable-Phenotype (%): 13% and 27%
  Population Mitochondria Different-Phenotype (%): 30% and 10%
  Population Mitotic Cells (%): 11% and 6%
  Population Normal (%): 68% and 67%
  Population Pyknosed Nuclei (%): 38% and 51%
  Population Tubulin-Different-Phenotype (%): 13% and 24%
  Total Cell Count: 296 and 180
